Experiments:
[1] = molecular target: Aldo-keto reductase family 1 member B1 (Rattus norvegicus) (UniProt P07943); assay: Compound was evaluated at 100 uM for the ability to inhibit partially purified aldose reductase obtained from rat lens
Method in brief: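 Enzyme: 40%-saturation ammonium sulfate supernatant from homogenized rat lenses, diluted so the control rate was about 0.0100 absorbance/min. Reaction at 30 °C in 0.1 M phosphate, pH 6.2, with 0.104 mM NADPH and 10 mM DL-glyceraldehyde, started by substrate. NADPH loss was read at 340 nm for 3.0 min after a 1.0 min lag. Percent inhibition at 100 µM was taken against the substrate-only control.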

[2] = molecular target: T1, Aldo-keto reductase family 1 member B1 (Rattus norvegicus, UniProt P07943); assay: Inhibition of aldose reductase from rat lens. Value ranges from 10 - 520
Method in brief: (§1)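 Rat lens aldose reductase was the 40% ammonium sulfate supernatant. Assay at 30 °C in 0.1 M phosphate, pH 6.2, with 0.104 mM NADPH and 10 mM DL-glyceraldehyde, following NADPH decrease at 340 nm over 3.0 min. At least four inhibitor concentrations, three or more determinations each.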

[3] = molecular target: T1, Aldo-keto reductase family 1 member B1; assay: Inhibition of aldose reductase from rat lens. Value ranges from 0.02 -0.64; method in brief: as §1
[4] = molecular target: T1, Aldo-keto reductase family 1 member B1; assay: Inhibition of aldose reductase from rat lens. Value ranges from 110 - 430; method in brief: as §1
[5] = molecular target: T1, Aldo-keto reductase family 1 member B1; assay: Inhibition of aldose reductase from rat lens. Value ranges from 7 - 33; method in brief: as §1
[6] = molecular target: T1, Aldo-keto reductase family 1 member B1; assay: Inhibition of aldose reductase from rat lens. Value ranges from 16 - 360; method in brief: as §1
[7] = molecular target: T1, Aldo-keto reductase family 1 member B1; assay: Inhibition of aldose reductase from rat lens. Value ranges from 35-160; method in brief: as §1
[8] = molecular target: T1, Aldo-keto reductase family 1 member B1; assay: Inhibition of aldose reductase from rat lens. Value ranges from 300 - 2000; method in brief: as §1
[9] = molecular target: T1, Aldo-keto reductase family 1 member B1; assay: Inhibition of aldose reductase from rat lens. Value ranges from 10 - 42; method in brief: as §1
[10] = molecular target: T1, Aldo-keto reductase family 1 member B1; assay: Inhibition of aldose reductase from rat lens. Value ranges from 7 - 130; method in brief: as §1
[11] = molecular target: T1, Aldo-keto reductase family 1 member B1; assay: Inhibition of aldose reductase from rat lens. Value ranges from 5 - 97; method in brief: as §1
[12] = molecular target: T1, Aldo-keto reductase family 1 member B1; assay: Inhibition of aldose reductase from rat lens. Value ranges from 0.6 - 47; method in brief: as §1
[13] = molecular target: T1, Aldo-keto reductase family 1 member B1; assay: Inhibition of aldose reductase from rat lens. Value ranges from 10 - 1300; method in brief: as §1
[14] = molecular target: T1, Aldo-keto reductase family 1 member B1; assay: Inhibition of aldose reductase from rat lens. Value ranges from 9 - 69; method in brief: as §1
[15] = molecular target: T1, Aldo-keto reductase family 1 member B1; assay: Inhibition of aldose reductase from rat lens. Value ranges from 32 - 110; method in brief: as §1
[16] = molecular target: T1, Aldo-keto reductase family 1 member B1; assay: Inhibition of aldose reductase from rat lens. Value ranges from 1.0 - 34; method in brief: as §1
[17] = molecular target: T1, Aldo-keto reductase family 1 member B1; assay: Inhibition of aldose reductase from rat lens. Value ranges from 3 - 300; method in brief: as §1
[18] = molecular target: T1, Aldo-keto reductase family 1 member B1; assay: Inhibition of aldose reductase from rat lens. Value ranges from 0.15 - 3.3; method in brief: as §1
[19] = molecular target: T1, Aldo-keto reductase family 1 member B1; assay: Inhibition of aldose reductase from rat lens. Value ranges from 8.5 - 410; method in brief: as §1
[20] = molecular target: T1, Aldo-keto reductase family 1 member B1; assay: Inhibition of aldose reductase from rat lens. Value ranges from 25-64; method in brief: as §1
[21] = molecular target: T1, Aldo-keto reductase family 1 member B1; assay: Inhibition of aldose reductase from rat lens. Value ranges from 17 - 720; method in brief: as §1
[22] = molecular target: T1, Aldo-keto reductase family 1 member B1; assay: Inhibition of aldose reductase from rat lens. Value ranges from 40 - 680; method in brief: as §1
[23] = molecular target: T1, Aldo-keto reductase family 1 member B1; assay: Inhibition of aldose reductase from rat lens. Value ranges from 140 - 580; method in brief: as §1
[24] = molecular target: T1, Aldo-keto reductase family 1 member B1; assay: Inhibition of aldose reductase from rat lens. Value ranges from 1.5 - 16; method in brief: as §1
[25] = molecular target: T1, Aldo-keto reductase family 1 member B1; assay: Inhibition of aldose reductase from rat lens. Value ranges from 0.5 - 16; method in brief: as §1
[26] = molecular target: T1, Aldo-keto reductase family 1 member B1; assay: Inhibition of aldose reductase from rat lens. Value ranges from 6 - 14; method in brief: as §1
[27] = molecular target: T1, Aldo-keto reductase family 1 member B1; assay: Inhibition of aldose reductase from rat lens. Value ranges from 50 - 650; method in brief: as §1
[28] = molecular target: T1, Aldo-keto reductase family 1 member B1; assay: Inhibition of aldose reductase from rat lens. Value ranges from 4.9 - 23; method in brief: as §1
[29] = molecular target: T1, Aldo-keto reductase family 1 member B1; assay: Inhibition of aldose reductase from rat lens. Value ranges from 10 - 130; method in brief: as §1
[30] = molecular target: T1, Aldo-keto reductase family 1 member B1; assay: Inhibition of aldose reductase from rat lens. Value ranges from 0.1 - 7; method in brief: as §1
[31] = molecular target: T1, Aldo-keto reductase family 1 member B1; assay: Inhibition of aldose reductase from rat lens. Value ranges from 300 - 1100; method in brief: as §1
[32] = molecular target: T1, Aldo-keto reductase family 1 member B1; assay: Inhibition of aldose reductase from rat lens. Value ranges from 0.3 - 2.3; method in brief: as §1
[33] = molecular target: T1, Aldo-keto reductase family 1 member B1; assay: Inhibition of aldose reductase from rat lens. Value ranges from 280 - 490; method in brief: as §1
[34] = molecular target: T1, Aldo-keto reductase family 1 member B1; assay: Inhibition of aldose reductase from rat lens. Value ranges from 20 - 160; method in brief: as §1

Q: Which inhibition [1] does the source give for `CC(=O)N(CC(=O)O)c1cccc2ccccc12` here?
A: 20%

Q: For `O=C(O)CN1C(=O)c2ccccc2CCc2ccccc21`, which IC50 [2] is on record?
A: 79 µM

Q: `O=C(O)CN(C(=O)c1cccc([N+](=O)[O-])c1)c1ccc([N+](=O)[O-])cc1` was tested. Which IC50 [3] did it give?
A: 130 nM

Q: For `Cc1ccc(C(=O)NCC(=O)O)cc1`, which IC50 [4] is on record?
A: 220 µM

Q: For `Nc1cccc(C(=O)NCC(=O)O)c1`, which inhibition [1] is on record?
A: 36%

Q: How did the IC50 [5] turn out when `CC(=O)N(CC(=O)O)c1ccc(C)cc1` was run?
A: 15 µM

Q: `CC(=O)N(c1ccc(C)cc1)C(C)C(=O)O` (stereo not drawn) was tested. Which IC50 [6] did it give?
A: 128 µM

Q: With `Nc1ccccc1C(=O)NCC(=O)O` as the compound, how does the inhibition [1] read?
A: 16%

Q: `COc1ccc(C(=O)NCC(=O)O)cc1` was tested. Which IC50 [7] did it give?
A: 71 µM

Q: Which inhibition [1] does the source give for `Nc1ccc(C(=O)NCC(=O)O)cc1` here?
A: 22%

Q: With `COc1ccc(N(C(C)=O)C(C)C(=O)O)cc1` (stereo not drawn) as the compound, how does the IC50 [8] read?
A: 950 µM

Q: With `CC(=O)N(CC(=O)O)c1cccc([N+](=O)[O-])c1` as the compound, how does the IC50 [9] read?
A: 27 µM

Q: With `COc1ccc(N(CC(=O)O)C(C)=O)cc1` as the compound, how does the IC50 [10] read?
A: 80 µM

Q: With `CC(=O)N(CC(=O)O)c1ccccc1` as the compound, how does the IC50 [11] read?
A: 21 µM

Q: Which inhibition [1] does the source give for `CC(=O)N(CC(=O)O)c1ccccc1C` here?
A: 14%

Q: For `CC(=O)N(CC(=O)O)c1ccc([N+](=O)[O-])cc1`, which IC50 [12] is on record?
A: 5.8 µM

Q: Which IC50 [13] does the source give for `CC(=O)N(c1ccccc1)C(C)C(=O)O` (stereo not drawn) here?
A: 200 µM

Q: `CC(=O)N(CC(=O)O)c1ccc(Cl)cc1` was tested. Which IC50 [14] did it give?
A: 25 µM

Q: How did the inhibition [1] turn out when `COc1ccc(C(=O)NC(C)C(=O)O)cc1` (stereo not drawn) was run?
A: 38%

Q: With `O=C(O)CNC(=O)c1cccc([N+](=O)[O-])c1` as the compound, how does the inhibition [1] read?
A: 32%

Q: With `O=C(O)CNC(=O)c1ccccc1[N+](=O)[O-]` as the compound, how does the IC50 [15] read?
A: 58 µM

Q: With `O=C(O)CN(C(=O)c1cccc2ccccc12)c1ccccc1` as the compound, how does the IC50 [16] read?
A: 5.8 µM

Q: With `O=C(O)CNC(=O)c1ccccc1Cl` as the compound, how does the IC50 [17] read?
A: 31 µM

Q: For `O=C(O)CN1C(=O)c2cccc3cccc1c23`, which IC50 [18] is on record?
A: 670 nM

Q: With `O=C(O)Cn1c(=O)c2ccccc2c(=O)c2ccccc21` as the compound, how does the IC50 [19] read?
A: 65 µM

Q: For `O=C(O)CNC(=O)c1ccc2ccccc2c1`, which IC50 [20] is on record?
A: 40 µM

Q: `CC(=O)N(c1ccc(Cl)cc1)C(C)C(=O)O` (stereo not drawn) was tested. Which IC50 [21] did it give?
A: 110 µM

Q: `CC(=O)N(CC(=O)O)c1cccc(C)c1` was tested. Which inhibition [1] did it give?
A: 10%

Q: For `O=C(O)CN(C(=O)c1ccccc1)c1ccc2ccccc2c1`, which IC50 [22] is on record?
A: 220 µM

Q: How did the IC50 [23] turn out when `O=C(O)CNC(=O)c1ccc([N+](=O)[O-])cc1` was run?
A: 280 µM

Q: For `O=C(O)CN(C(=O)c1ccccc1)c1ccc(Cl)cc1`, which IC50 [24] is on record?
A: 5 µM

Q: How did the IC50 [25] turn out when `Cc1ccc(N(CC(=O)O)C(=O)c2ccccc2)cc1` was run?
A: 3 µM

Q: With `O=C(O)CN(C(=O)c1ccccc1)c1ccccc1` as the compound, how does the IC50 [26] read?
A: 9.5 µM

Q: How did the IC50 [27] turn out when `O=C(O)CN(C(=O)c1ccccc1)c1cccc2ccccc12` was run?
A: 230 µM

Q: `O=C(O)Cn1c(=O)c2ccccc2c2ccccc21` was tested. Which IC50 [28] did it give?
A: 10.7 µM

Q: How did the IC50 [29] turn out when `CC(=O)N(CC(=O)O)c1ccc(O)cc1` was run?
A: 34 µM

Q: How did the IC50 [30] turn out when `COc1ccc(N(CC(=O)O)C(=O)c2ccccc2)cc1` was run?
A: 960 nM

Q: For `O=C(O)CNC(=O)c1ccc(Cl)cc1` [4-CHLOROHIPPURIC ACID], which IC50 [31] is on record?
A: 550 µM

Q: Which IC50 [32] does the source give for `O=C(O)CN(C(=O)c1ccccc1)c1cccc([N+](=O)[O-])c1` here?
A: 860 nM

Q: Which IC50 [33] does the source give for `O=C(O)CNC(=O)c1ccccc1` [HIPPURIC ACID] here?
A: 330 µM

Q: Which inhibition [1] does the source give for `Cc1ccc(C(=O)NC(C)C(=O)O)cc1` (stereo not drawn) here?
A: 19%

Q: With `CC(=O)N(CC(=O)O)c1ccc(N)cc1` as the compound, how does the IC50 [34] read?
A: 55 µM

Q: `CC(NC(=O)c1ccccc1)C(=O)O` (stereo not drawn) was tested. Which inhibition [1] did it give?
A: 14%
